RanGTP-Impb inh: disruptors of Ran-importin-beta complex formation – biochemical, FRET, CFP-Ran, YFP-importin-beta, homogeneous, primary screen; inhibition, % (no concentration beside the values); cell-free CFP-Ran/YFP-importin-beta FRET ratio; actives 1.1% (n = 300,000); AID 2216;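 active = more than half of the replicate wells show a fall in the fluorescence ratio signal beyond about 16%, limit read from the data, passing the limit was not always enough; inconclusive = exactly half of the replicate wells pass the set limit; inactive = fewer than half of replicates pass the limit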;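 note: 0% = DMSO wells and 100% = Ran loaded with GDP instead of GTP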
Runt-SMMHC FRET: inhibitors of human RUNX1 Runt domain binding to CBFb-SMMHC; actives 0.74% (n = 220,000); AID 1434; Cerulean-Runt/Venus-CBFb-SMMHC FRET ratio 530/480, 1 h; inhibition, % at 20 µM; Q01196+Q13951;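 active = mean inhibition across duplicate retests at 20 µM reaching about 50%, limit read from the data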;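 note: 0% = DMSO wells and 100% = wells with excess untagged CBFb-SMMHC; inhibitors lower the FRET ratio by blocking Runt binding to CBFb-SMMHC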
Runt-CBFb FRET: inhibitors of human RUNX1 Runt domain binding to CBFb; AID 1496; actives 0.46% (n = 220,000); Cerulean-Runt/Venus-CBFb FRET ratio 530/480, 1 h; inhibition, % at 20 µM; Q01196+Q13951;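 active = inhibition over about 50% at 20 µM in the single-dose screen, limit read from the data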;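 note: 0% = DMSO wells and 100% = excess unlabeled CBFb competitor control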
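Doses: 20 µM compound in 1% DMSO | Material: Cerulean-labeled Runt domain protein | Amount: Each fluorescent fusion protein 100 nM | Schedule: Two 1 h room-temperature incubations shielded from light | Measured by: FRET fluorescence | Evaluation: Loss of energy transfer signal | Controls: Unlabeled CBFb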
Hck-Nef inh: blocks Nef-activated human Hck kinase; Recombinant Hck-YEEI plus Nef, Z-Lyte FRET kinase assay; inhibition, % at 20 µM; actives 0.68% (n = 220,000); AID 463187;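 active = Hck-Nef kinase inhibition above about 50%, limit read from the data; inactive = inhibition below that limit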;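 note: 0% = DMSO with Hck plus Nef and 100% = Hck alone without Nef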
14-3-3 Bad PPI: disrupts binding of bovine 14-3-3 zeta to phospho-Bad peptide; AID 781; actives 0.71% (n = 220,000); TR-FRET 14-3-3zeta/Dy647-pBad peptide displacement, 1 h; inhibition, % at 21.7 µM;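 active = inhibition above about 70%, limit read from the data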;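 note: 0% = full 14-3-3 plus peptide FRET controls and 100% = background without 14-3-3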
Target sequence (P63103 whole entry, looked up): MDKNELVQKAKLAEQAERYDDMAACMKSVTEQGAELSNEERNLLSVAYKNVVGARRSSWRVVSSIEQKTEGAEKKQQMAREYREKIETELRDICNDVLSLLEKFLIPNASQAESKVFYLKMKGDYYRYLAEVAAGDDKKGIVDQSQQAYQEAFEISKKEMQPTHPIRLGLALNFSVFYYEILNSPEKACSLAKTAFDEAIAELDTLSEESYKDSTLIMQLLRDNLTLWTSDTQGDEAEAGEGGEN
Tb hexokinase: blocks Trypanosoma brucei hexokinase 1 activity; inhibition, % at 10 µM; recombinant TbHK1, G6PDH-coupled NADH A340; actives 0.11% (n = 220,000);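 active = inhibition of 50% or more in the single-dose primary screen; inactive = inhibition below 50%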
YIC counter: counter-screen for RanGTP-importin-beta inhibitors: YIC FRET probe; actives 40% (n = 1,000); AID 435026; IC50, µM; shares compounds with RanGTP-Impb inh; Purified YIC probe, intramolecular FRET ratio YFP/CFP;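 active = fitted half-maximal inhibitory concentration no more than tenfold above the top dose tested; inconclusive = flat fit with 30 to 70% activity, or poor fit; inactive = half-maximal concentration beyond tenfold above the top dose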
Hck Nef conf: confirmation of Hck-Nef kinase inhibitors. shares compounds with Hck-Nef inh. actives 28% (n = 1,300). Recombinant Hck-YEEI:Nef, Z-Lyte FRET kinase assay. calls only at 10 µM;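 active = average inhibition of at least 50%, with Z-scores no higher than 3 in both the phospho-tyrosine peptide and fluorescence counterscreens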
* marks the source's active call; other numbers are inactive results; i = inactive; ? = inconclusive; . = not tested or not shown; + = active, no number; [ ] = remark or other dose. An excerpt weighted towards active compounds, which were near 2.2% of everything screened.

SMILES	RanGTP-Impb inh	Runt-SMMHC FRET	Runt-CBFb FRET	Hck-Nef inh	14-3-3 Bad PPI	Tb hexokinase	Hck Nef conf	others
CCC(=NCCCN1CCOCC1)c1c(O)n(Cc2ccccc2)c(=O)[nH]c1=O	2	5	2	0	-4	1	.
O=C1NC(=O)C(=Cc2coc3ccccc3c2=O)C(=O)N1	-1	-4	-1	97*	-5	-19	+
COCCCn1c(N)c(C(=O)Nc2ccccc2)c2nc3ccccc3nc21	19*	16	7	16	-4	-19	.	YIC counter=25*
C=CCn1c(O)c(C(C)=NCCc2ccccc2)c(=O)[nH]c1=O	23*	-4	1	-2	5	-2	.	YIC counter=>50
C=CCNC(=S)/N=C/c1c(O)[nH]c(=O)[nH]c1=O	-1	-6	2	83*	-2	-1	i
O=C(c1ccc2c3c(cccc13)CC2)C1CCCN(CC2CC2)C1 (stereo unspecified)	5	3	2	18	-3	-15	.
CCN(CC)CCN=Cc1c(O)n(CCc2ccccc2)c(=O)[nH]c1=O	1	3	1	62*	-6	1	i
COc1ccc(CCn2c(O)c(C=NCc3ccc4c(c3)OCO4)c(=O)[nH]c2=O)cc1OC	1	4	0	14	-1	2	.
O=C1NC(=O)C(=CN2CCc3ccccc32)C(=O)N1	?	5	4	-12	-3	2	.
CCOC(=O)c1c(/N=C/C2C(=O)NC(=S)NC2=O)sc2c1CCC2	?	28	11	38	78*	6	.
CCc1ccccc1NC(=O)N1C[C@H]2C[C@@H](C1)c1cccc(=O)n1C2	-5	.	.	.	.	.	.
CCN(CC)C(=O)c1ccc2c(c1)C1C(Cl)C(Sc3ccccc3[N+](=O)[O-])CC1C(C(=O)O)N2 (stereo unspecified)	1	2	11	63*	40	-3	i
CCOc1cc2c(cc1OCC)-n1cccc1C(c1cccc([N+](=O)[O-])c1)NC2 (stereo unspecified)	4	.	.	.	.	.	.
COc1cc(/C=N/NC(=O)CN2CC(c3ccccc3)CC2=O)ccc1OC(=O)N(C)C (stereo unspecified)	-2	5	0	2	-9	-5	.
COc1ccc(CC(C)NCCc2ccc(OC)c(OC)c2)cc1 (stereo unspecified)	-1	.	.	.	.	.	.
CC(C)(C)NC(=O)NC(=O)CN1CC=C(c2ccccc2)CC1	.	-1	1	19	-10	2	.
CN1CCN(c2c(C#N)c(C(F)(F)F)nn2C)CC1	?	-4	81*	-20	-6	-5	.
Cn1c(O)c(C(c2ccccn2)c2c(O)n(C)c(=S)[nH]c2=O)c(=O)[nH]c1=S	-2	32	30	-1	77*	-9	.
Nc1ncn[nH]1	-1	.	.	.	.	.	.
Cc1cccc(-n2c(O)c(/C=C/C=Nc3ccccc3)c(=O)[nH]c2=O)c1	34*	75	31	6	-13	-9	.	YIC counter=2.8*
Cc1ccc(Oc2cc(NN3CCCCC3)c([N+](=O)[O-])cc2[N+](=O)[O-])c([N+](=O)[O-])c1	0	.	.	.	.	.	.
CC(C)CCNC(=O)c1c(N)n(CC2CCCO2)c2nc3ccccc3nc12 (stereo unspecified)	93*	20	2	58*	6	-28	i
NC(=S)N/N=C/c1coc2ccccc2c1=O	0	2	1	53*	-4	-16	i
Cc1[nH]c2ccccc2c1C(=O)C(=O)N1CC2CC(C1)c1cccc(=O)n1C2 (stereo unspecified)	2	2	2	-1	-3	-16	.
O=C(O)Cn1cc(/C=C2\C(=O)NC(=O)N(Cc3ccco3)C2=O)c2ccccc21	-2	-9	19	74*	3	7	i
SMILES	RanGTP-Impb inh	Runt-SMMHC FRET	Runt-CBFb FRET	Hck-Nef inh	14-3-3 Bad PPI	Tb hexokinase	Hck Nef conf	others
CN(C)C(=O)Oc1ccc2c(c1)O/C(=C\c1cccc(Cl)c1)C2=O	-4	.	.	.	.	.	.
Cc1cc(C)cc(NC2=NCCCS2)c1	6	2	1	3	5	2	.
C=C1C2C[C@H](O)C(C)(C)[C@@]2(O)[C@H](O)C[C@]23C[C@@](C)(O)[C@H](CC[C@H]12)[C@H]3OC(C)=O (stereo partly specified)	2	-3	-1	-9	93*[fluorescence artefact?]	-1	.
Cc1cc(OCC(=O)NCc2ccc(S(N)(=O)=O)cc2)c2c3c(c(=O)oc2c1)CCC3	1	.	.	.	.	.	.
CC[C@H]1CN2CC[C@@]3(C(=O)Nc4ccccc43)[C@@H]2C[C@@H]1/C(=C\OC)C(=O)OC	-1	.	.	.	.	.	.
CCOC(=O)c1c(N)n(CCN2CCCCC2)c2nc3ccccc3nc12	51*	99*	41	29	-11	-4	.	YIC counter=45*
COCCCn1c(N)c(C(=O)OC(C)COC)c2nc3ccccc3nc21 (stereo unspecified)	25*	94*	79*	37	-5	-17	.	YIC counter=27*
N#Cc1c(/N=C/c2ccc(O)cc2O)sc2c1C1CCN2CC1	39*	59*	64*	4	0	-13	.	YIC counter=>26
